ChEMBL document CHEMBL1833887, “Synthesis and evaluation of 7-substituted 4-aminoquinoline analogues for antimalarial activity” (J Med Chem, 2011)
≈ marks a conversion by molar mass, not a printed value.

How the values were obtained:
[1] = Solubility of the compound at pH 7.4 after 18 hrs by UV spectroscopic analysis; format: physicochemical; conditions: buffer
Summary of the method: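 Kinetic solubility. A 10 mM stock is diluted 1:100 into PBS pH 7.4 and incubated 18 h at room temperature, then filtered; the filtrate is mixed 1:1 with 1-propanol. UV spectrum (250–500 nm) compared by AUC with a 1-propanol/PBS reference. Single experiment in triplicate.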

[2] = Permeability of the compound at pH 7.4 after 30 mins by PAMPA; format: ADME; conditions: read-out: permeability
Summary of the method: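 PAMPA at pH 7.4. A 10 mM DMSO stock is diluted into system solution buffer; its UV spectrum serves as reference. Membrane painted with GIT lipid, acceptor chamber holds acceptor solution buffer. Sandwich stirred for 30 min, aqueous boundary layer set to 40. Donor and acceptor UV spectra read at 250–500 nm. Permeability coefficient from the AUCs of reference, donor and acceptor. Single experiment in triplicate.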

[3] = Dissociation constant, pKa of the compound; format: physicochemical
Plasmodium falciparum [4] = test: Antimalarial activity against chloroquine-sensitive Plasmodium falciparum 3D7 infected in human erythrocytes assessed as reduction in parasitemia after 72 hrs by spectrophotometry; format: functional, organism-based; conditions: 3D7, 72 h
Plasmodium falciparum [5] = test: Antimalarial activity against chloroquine-resistant Plasmodium falciparum K1 infected in human erythrocytes assessed as reduction in parasitemia after 72 hrs by spectrophotometry; format: functional, organism-based; conditions: K1, 72 h
Plasmodium falciparum [6] = test: Ratio of EC50 for chloroquine-resistant Plasmodium falciparum K1 infected in human erythrocytes to EC50 for chloroquine-sensitive Plasmodium falciparum 3D7 infected in human erythrocytes; format: functional
HepG2 = test: Cytotoxicity against human HepG2 cells assessed as intracellular ATP level after 72 hrs by Celltiter-Glo luminescent assay; format: cell-based; conditions: HepG2, 72 h
[7] = Ratio of EC50 for human HepG2 cells to EC50 for Plasmodium falciparum 3D7 infected in human erythrocytes
[8] = Ratio of EC50 for human HepG2 cells to EC50 for Plasmodium falciparum K1 infected in human erythrocytes

Row | SMILES | solubility at 18 h [1] | Papp at 0.5 h [2] | pKa [3] | EC50 (Plasmodium falciparum [4]) | EC50 (Plasmodium falciparum [5]) | Ratio EC50 (Plasmodium falciparum [6]) | EC50 (HepG2) | Ratio EC50 [7] | Ratio EC50 [8]
1 | COc1ccc(Oc2ccc3c(NCCCNCc4ccco4)ccnc3c2)cc1 | 14.5 µM (≈ 5.85 µg/mL) | 317 ×10⁻⁶ cm/s | 9.28 | 4 nM | 20 nM | 5.6 | 5300 nM | 1479 | 265
2 | COc1ccc(F)cc1CNCCCNc1ccnc2cc(Oc3cccc(N(C)C)c3)ccc12 | 14.5 µM (≈ 6.88 µg/mL) | 317 ×10⁻⁶ cm/s | 9.28 | 7 nM | 31 nM | 4.7 | 3300 nM | 514 | 110
3 | c1ccc(Oc2ccc3c(NCCCNCc4ccc5c(c4)OCO5)ccnc3c2)cc1 | 14.5 µM (≈ 6.2 µg/mL) | 317 ×10⁻⁶ cm/s | 9.28 | 18 nM | 78 nM | 4.3 | 2700 nM | 149 | 34
4 | COc1ccccc1Oc1ccc2c(NCCCNCc3ccco3)ccnc2c1 | 14.5 µM (≈ 5.85 µg/mL) | 317 ×10⁻⁶ cm/s | 9.28 | 1 nM | 87 nM | 66.9 | 6500 nM | 5014 | 75
5 | Fc1ccc(Oc2ccc3c(NCCCNCc4ccco4)ccnc3c2)cc1 | 14.5 µM (≈ 5.68 µg/mL) | 317 ×10⁻⁶ cm/s | 9.28 | 26 nM | 96 nM | 3.6 | 16000 nM | 611 | 167
6 | COc1ccc(F)cc1CNCCCNc1ccnc2cc(Oc3ccc(Cl)cc3)ccc12 | 14.5 µM (≈ 6.76 µg/mL) | 317 ×10⁻⁶ cm/s | 9.28 | 31 nM | 109 nM | 3.5 | 4500 nM | 143 | 41
7 | COc1ccc(F)cc1CNCCCNc1ccnc2cc(Oc3ccc(F)cc3)ccc12 | 14.5 µM (≈ 6.52 µg/mL) | 317 ×10⁻⁶ cm/s | 9.28 | 297 nM | 135 nM | 0.5 | 6600 nM | 22 | 49
8 | COc1ccc(F)cc1CNCCCNc1ccnc2cc(Oc3ccccc3)ccc12 | 14.5 µM (≈ 6.26 µg/mL) | 317 ×10⁻⁶ cm/s | 9.28 | 162 nM | 138 nM | 0.9 | 1500 nM | 9 | 11
9 | COc1cccc(Oc2ccc3c(NCCCNCc4ccco4)ccnc3c2)c1 | 14.5 µM (≈ 5.85 µg/mL) | 317 ×10⁻⁶ cm/s | 9.28 | 9 nM | 153 nM | 17.4 | 15500 nM | 1763 | 102
10 | CN(C)c1cccc(Oc2ccc3c(NCCCNCc4ccco4)ccnc3c2)c1 | 14.5 µM (≈ 6.04 µg/mL) | 317 ×10⁻⁶ cm/s | 9.28 | 27 nM | 155 nM | 5.7 | 16000 nM | 588 | 103
11 | COc1cccc(CNCCCNc2ccnc3cc(Oc4ccc(C(C)(C)C)cc4)ccc23)c1O | 14.5 µM (≈ 7.04 µg/mL) | 317 ×10⁻⁶ cm/s | 9.28 | 54 nM | 249 nM | 4.6 | 1500 nM | 28 | 6
12 | COc1cccc(Oc2ccc3c(NCCCNCc4cc(F)ccc4OC)ccnc3c2)c1 | 14.5 µM (≈ 6.69 µg/mL) | 317 ×10⁻⁶ cm/s | 9.28 | 2360 nM | 296 nM | 0.1 | 7100 nM | 3 | 24
13 | Clc1ccc(Oc2ccc3c(NCCCNCc4ccc5c(c4)OCO5)ccnc3c2)cc1 | 14.5 µM (≈ 6.7 µg/mL) | 317 ×10⁻⁶ cm/s | 9.28 | 38 nM | 320 nM | 8.4 | 7200 nM | 189 | 22
14 | COc1ccc(Oc2ccc3c(NCCCNCc4cccc(OC)c4O)ccnc3c2)cc1 | 14.5 µM (≈ 6.66 µg/mL) | 317 ×10⁻⁶ cm/s | 9.28 | 4 nM | 375 nM | 91.5 | 5500 nM | 1347 | 15
15 | COc1ccccc1Oc1ccc2c(NCCCNCc3ccc4c(c3)OCO4)ccnc2c1 | 14.5 µM (≈ 6.63 µg/mL) | 317 ×10⁻⁶ cm/s | 9.28 | 14 nM | 517 nM | 37.7 | 5900 nM | 427 | 11
16 | COc1cccc(Oc2ccc3c(NCCCNCc4ccc5c(c4)OCO5)ccnc3c2)c1 | 14.5 µM (≈ 6.63 µg/mL) | 317 ×10⁻⁶ cm/s | 9.28 | 12 nM | 600 nM | 50 | 14100 nM | 1178 | 24
17 | COc1ccc(Oc2ccc3c(NCCCNCc4cc(F)ccc4OC)ccnc3c2)cc1 | 14.5 µM (≈ 6.69 µg/mL) | 317 ×10⁻⁶ cm/s | 9.28 | 54 nM | 660 nM | 12.2 | 7000 nM | 129 | 11
18 | Fc1ccc(Oc2ccc3c(NCCCNCc4ccc5c(c4)OCO5)ccnc3c2)cc1 | 14.5 µM (≈ 6.46 µg/mL) | 317 ×10⁻⁶ cm/s | 9.28 | 15 nM | 667 nM | 44.5 | 16000 nM | 1067 | 24
19 | COc1cccc(CNCCCNc2ccnc3cc(Oc4ccc(Cl)cc4)ccc23)c1O | 14.5 µM (≈ 6.73 µg/mL) | 317 ×10⁻⁶ cm/s | 9.28 | 11 nM | 785 nM | 70.7 | 5700 nM | 514 | 7
20 | Clc1ccc(Oc2ccc3c(NCCCNCc4ccco4)ccnc3c2)cc1 | 14.5 µM (≈ 5.91 µg/mL) | 317 ×10⁻⁶ cm/s | 9.28 | 40 nM | 793 nM | 19.8 | 7800 nM | 194 | 10
21 | COc1ccc(F)cc1CNCCCNc1ccnc2cc(Oc3ccccc3OC)ccc12 | 14.5 µM (≈ 6.69 µg/mL) | 317 ×10⁻⁶ cm/s | 9.28 | 22 nM | 960 nM | 44 | 6400 nM | 293 | 7
22 | COc1ccc(Oc2ccc3c(NCCCNCc4ccc5c(c4)OCO5)ccnc3c2)cc1 | 14.5 µM (≈ 6.63 µg/mL) | 317 ×10⁻⁶ cm/s | 9.28 | 46 nM | 1420 nM | 30.9 | 7900 nM | 172 | 6
23 | COc1cccc(CNCCCNc2ccnc3cc(Oc4ccccc4)ccc23)c1O | 14.5 µM (≈ 6.23 µg/mL) | 317 ×10⁻⁶ cm/s | 9.28 | 15 nM | 1840 nM | 122 | 6800 nM | 450 | 4
24 | COc1cccc(CNCCCNc2ccnc3cc(Oc4cccc(N(C)C)c4)ccc23)c1O | 14.5 µM (≈ 6.85 µg/mL) | 317 ×10⁻⁶ cm/s | 9.28 | 10 nM | 2040 nM | 215.1 | 7300 nM | 765 | 4
25 | CC(C)(C)c1ccc(Oc2ccc3c(NCCCNCc4ccc5c(c4)OCO5)ccnc3c2)cc1 | 14.5 µM (≈ 7.01 µg/mL) | 317 ×10⁻⁶ cm/s | 9.28 | 137 nM | 2450 nM | 17.9 | 900 nM | 7 | 0.4
26 | CC(C)CCc1ccc2c(NCCCNCc3ccco3)ccnc2c1 | 4.2 µM (≈ 1.48 µg/mL) | 23 ×10⁻⁶ cm/s | 9.47 | 176 nM | 4600 nM | 26.1 | 11200 nM | 63.7 | 2.4
27 | COc1ccc(F)cc1CNCCCNc1ccnc2cc(Cc3ccc(F)cc3Cl)ccc12 | 4.2 µM (≈ 2.02 µg/mL) | 23 ×10⁻⁶ cm/s | 9.47 | 208 nM | 1110 nM | 5.4 | 2460 nM | 11.8 | 2.2
28 | CC(C)Cc1ccc2c(NCCCNCc3ccco3)ccnc2c1 | 4.2 µM (≈ 1.42 µg/mL) | 23 ×10⁻⁶ cm/s | 9.47 | 581 nM | 4500 nM | 7.7 | 16000 nM | 27.5 | 3.6
29 | c1ccc(Cc2ccc3c(NCCCNCc4ccc5c(c4)OCO5)ccnc3c2)cc1 | 4.2 µM (≈ 1.79 µg/mL) | 23 ×10⁻⁶ cm/s | 9.47 | 720 nM | 1240 nM | 1.7 | 6280 nM | 8.7 | 5.1
